Biological target: T1, Sodium- and chloride-dependent glycine transporter 2 (Homo sapiens, UniProt Q9Y345)
T1 sequence (Q9Y345 whole entry): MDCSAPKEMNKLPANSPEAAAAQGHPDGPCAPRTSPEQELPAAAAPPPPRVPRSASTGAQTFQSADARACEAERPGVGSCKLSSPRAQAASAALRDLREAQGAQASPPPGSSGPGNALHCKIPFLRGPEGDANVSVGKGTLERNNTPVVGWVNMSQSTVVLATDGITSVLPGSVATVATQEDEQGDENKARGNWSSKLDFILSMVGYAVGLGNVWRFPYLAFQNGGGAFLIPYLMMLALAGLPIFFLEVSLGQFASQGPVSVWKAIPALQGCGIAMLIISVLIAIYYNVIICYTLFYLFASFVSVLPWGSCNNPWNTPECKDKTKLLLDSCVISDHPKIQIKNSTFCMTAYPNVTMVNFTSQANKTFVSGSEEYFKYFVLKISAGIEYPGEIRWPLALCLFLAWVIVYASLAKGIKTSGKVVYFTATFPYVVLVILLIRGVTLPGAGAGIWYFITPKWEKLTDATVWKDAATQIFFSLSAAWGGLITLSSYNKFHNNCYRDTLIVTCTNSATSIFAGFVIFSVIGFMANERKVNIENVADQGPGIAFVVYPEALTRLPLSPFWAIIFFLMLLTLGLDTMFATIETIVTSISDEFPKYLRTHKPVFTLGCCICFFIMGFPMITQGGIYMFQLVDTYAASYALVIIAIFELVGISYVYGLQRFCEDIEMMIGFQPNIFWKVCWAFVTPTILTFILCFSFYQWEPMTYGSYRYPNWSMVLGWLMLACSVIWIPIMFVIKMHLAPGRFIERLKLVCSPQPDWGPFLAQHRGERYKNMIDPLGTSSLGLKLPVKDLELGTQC
Assay: Inhibition of human glycine transporter-2 expressed in HEK293 cells assessed as reduction in [14C]glycine uptake preincubated for 10 mins followed by [14C]glycine addition measured after 3 hrs by scintillation proximity assay
Method in brief: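 HEK293 cells stably transfected with GlyT-2 (Geneticin-selected polyclonal population) were plated on poly-L-lysine-coated plates in DMEM/10% FBS and incubated overnight. The [¹⁴C]glycine uptake SPA was then run as for JAR cells: uptake buffer, 10 min room-temperature preincubation, 3 h incubation at 37 °C.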

IC50: > 75 µM
SMILES: CC(NC(=O)c1ccc(C(F)(F)F)cc1Cl)C1(N2CCN(S(=O)(=O)c3cn(C)nn3)CC2)CCC(F)(F)CC1 (stereo unspecified)

Source: BindingDB's records for doi:10.1021/acs.jmedchem.6b00914 (Amri, 2016)
